Screens: PubChem, Broad Institute
Only some compounds are listed: those with a hit (about 1.5% of all), similar ones and a draw of the others.
MLL AF4-AF9 inh = inhibitors of AF4 peptide binding to AF9, primary screen, biochemical, AlphaScreen, biotin-AF4 peptide, FLAG-AF9, single point. Protein AF-9 (Homo sapiens), P42568. inhibition, % at 10 µM. 350,000 tested, 0.47% active. AID 651704, 2012;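 active = every replicate reaching a set inhibition limit, whatever the replicate mean, cut at about 25% in these data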;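 note: 0% = plate neutral control median and 100% = total signal loss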
Target sequence (P42568 whole entry, looked up): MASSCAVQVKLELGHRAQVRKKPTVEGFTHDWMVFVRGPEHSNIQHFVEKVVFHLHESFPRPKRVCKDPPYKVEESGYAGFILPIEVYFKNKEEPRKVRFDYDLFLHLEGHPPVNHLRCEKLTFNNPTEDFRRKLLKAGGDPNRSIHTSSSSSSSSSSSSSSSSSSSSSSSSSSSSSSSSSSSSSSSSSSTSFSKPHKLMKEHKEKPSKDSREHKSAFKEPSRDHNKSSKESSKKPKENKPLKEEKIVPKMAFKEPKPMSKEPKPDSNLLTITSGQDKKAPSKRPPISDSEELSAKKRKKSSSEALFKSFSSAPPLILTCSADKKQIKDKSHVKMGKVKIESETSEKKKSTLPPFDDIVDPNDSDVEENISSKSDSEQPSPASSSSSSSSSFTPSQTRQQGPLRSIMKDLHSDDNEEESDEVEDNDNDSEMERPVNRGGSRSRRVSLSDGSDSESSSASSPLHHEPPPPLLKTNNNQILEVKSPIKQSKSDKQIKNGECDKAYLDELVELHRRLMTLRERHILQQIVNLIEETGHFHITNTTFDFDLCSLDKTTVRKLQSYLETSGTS
RAD52 inh = RAD52 DNA annealing inhibitors, primary screen, biochemical, FRET, single point, set 2 | DNA repair protein RAD52 homolog (Homo sapiens), P43351 | recombinant RAD52 DNA annealing, FRET fluorescence | inhibition, % at 18.7 µM | 360,000 tested, 0.46% active;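 active = every replicate showing at least 50% inhibition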
S100A4 inh HTS = inhibitors of S100A4-myosin IIA peptide binding, primary screen, biochemical, fluorescence polarization, TAMRA-MyoIIA peptide | inhibition, % at 10.7 µM | 360,000 tested, 0.14% active;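 active = mean inhibition of at least 70% across replicates, with every replicate also reaching that level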
Target sequence (P26447 whole entry, looked up): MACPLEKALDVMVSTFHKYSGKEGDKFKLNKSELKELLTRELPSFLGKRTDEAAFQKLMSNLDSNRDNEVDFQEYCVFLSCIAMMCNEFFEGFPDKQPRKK
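Material: S100A4 monomer protein / Buffer or medium: 50 mM HEPES pH 7.2, 10 mM CaCl2, 100 mM KCl / Times: 5 min incubation before reading / Benchmarks: neutral control DMSO, positive control TFP / Reagent: labelled myosin peptide probe, 5 nM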
dFosB act = activators of delta FosB homodimer, primary screen, biochemical, fluorescence polarization, TAMRA-CDK5 oligo, single point | Protein FosB (Mus musculus), P13346 | 340,000 tested, 0.99% active | purified delta FosB; percent of positive-control signal above neutral wells | AID 493131, 2011 | activation, % at 25 µM;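 active = mean activation above about 17%, with every replicate also reaching it, limit read from the data, passing the limit was not always enough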
RAD54 branch = inhibitors of human RAD54 branch migration, primary screen, biochemical, fluorescence, single point; DNA repair and recombination protein RAD54-like (Homo sapiens), Q92698; RAD54 Holliday junction branch migration, FAM/BHQ fluorescence; inhibition, % at 10.4 µM; 360,000 tested, 0.14% active; AID 602329, 2012;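 active = mean normalized replicate activity at least 40 and at least half of replicates scoring 40 or more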;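 note: 0% = median of neutral control wells and 100% = median of positive control wells; inhibitors cause a drop in the FAM fluorescence signal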
Active calls of the source: *; i = inactive; nt = no result shown; ! = not confirmed by another sample.

SMILES	MLL AF4-AF9 inh	RAD52 inh	S100A4 inh HTS	dFosB act	RAD54 branch
Cc1cccc(S(=O)(=O)N2CCCCN3[C@H](CO)[C@@H](c4ccc(-c5ccccc5)cc4)[C@H]3C2)c1	6.6	52.5*	3.4	nt	0.2
O=C(Nc1ccc2c(c1)OCO2)N[C@@H]1CC[C@@H](CCNC(=O)C2CCOCC2)O[C@@H]1CO	-1.0	-5.9	11.6	nt	-4.7
O=C(C[C@H]1CC[C@@H](NC(=O)c2ccncc2)[C@@H](CO)O1)NCc1ccncn1	-0.8	-8.7	-6.3	nt	nt
COc1ccc(NC(=O)c2ccccc2NC(=O)CN2CCCCCC2)cc1	28.4*	-2.1	1.2	-6.2	-8.8
C[C@H]1CCCCO[C@H](CN(C)Cc2ccc3c(c2)OCO3)[C@@H](C)CN([C@@H](C)CO)C(=O)c2cc(NC(=O)Nc3ccc4c(c3)OCO4)ccc2O1	28.7*	41.3	-3.5	nt	5.3
C[C@@H]1CN([C@H](C)CO)C(=O)Cc2cc(NC(=O)CCCN(C)C)ccc2O[C@@H]1CN(C)Cc1ccc(-c2ccccc2)cc1	7.3	79.1*	-5.4	nt	7.9
CC(=O)Nc1ccc(/C(C)=N/Nc2nc(Nc3ccccc3)nc(N3CCOCC3)n2)cc1	5.3	-3.9	1.0	-14.1	nt
CCS(=O)(=O)Nc1ccc2c(c1)C(=O)N(C)C[C@@H](OC)[C@@H](C)CN(C(C)=O)[C@H](C)CO2	1.7	9.9	98.1*	nt	-1.7
Cc1sc2ncnc(SCC(=O)Nc3ncccc3O)c2c1C	2.9	-50.8	-28.6	-1.9	-2.8
COc1cccc(-c2ccc3n(c2=O)C[C@H]2[C@H](CO)[C@@H](C(=O)N4CCOCC4)N[C@@H]32)c1	0.3	-15.0	85.4*	nt	-6.4
Cc1ccccc1S(=O)(=O)N1[C@@H]2CNC[C@H]1C2c1ccc(/C=C/c2ccccc2)cc1 (stereo partly specified)	1.0	51.2*!	-16.5	nt	nt
COCC#Cc1ccc(CC[C@H]2O[C@H]3CC[C@H](CO)O[C@H]3C[C@@H]2n2cc(C(C)(C)O)nn2)cc1	-3.8	1.7	-2.6	nt	nt
COc1ccc(-c2csc(=Nc3ccccc3)n2CCO)cc1	37.9*	3.8	-7.5	-2.9	1.9
C[C@@H]1CN([C@@H](C)CO)C(=O)CCCn2cc(nn2)CO[C@H]1CN(C)S(=O)(=O)c1ccc(Oc2ccccc2)cc1	-0.9	14.4	82.2*!	nt	1.7
CCN1C(=O)/C(=C\C=C2/C=CC=CN2CC)SC1=S	nt	nt	nt	24.6*	nt
O=C1CC(c2cc(Br)ccc2F)c2cc3c(cc2N1)CCC3 (stereo unspecified)	3.6	-11.1	-6.0	41.1*	-2.2
COCCCNC(=O)C(F)(F)C(F)(F)C(=O)NCCCOC	nt	nt	nt	-6.3	nt
COc1ccc2c3c([nH]c2c1)[C@H](CO)N(C(=O)c1ccc(F)cc1)CC31CN(C(=O)NC(C)C)C1	-18.6	6.0	-24.5	nt	nt
CCCC#Cc1ccc2c(c1)O[C@H](CN(C)C(=O)c1cnccn1)[C@@H](C)CN([C@H](C)CO)S2(=O)=O	-1.1	3.3	-13.3	nt	3.8
O=C(C[C@@H]1C=C[C@H](NC(=O)Nc2cc(F)ccc2F)[C@@H](CO)O1)Nc1ccccc1	0.1	1.0	-0.6	nt	1.4
C[C@H](CO)N1C[C@H](C)[C@@H](CN(C)C(=O)Nc2ccc(F)cc2)Oc2ccc(NS(=O)(=O)c3ccccc3)cc2C1=O	-0.1	-2.4	3.0	nt	2.5
CC=Cc1ccc2n(c1=O)C[C@@H]1N[C@H]2[C@H](C(=O)NC2CCCCC2)[C@H]1CO (mixture of isomers)	-2.7	7.8	81.4*	nt	13.6
COc1ccc(-n2nc(C(=O)NCC(=O)Nc3cc(OC)c(OC)c(OC)c3)c3ccccc3c2=O)cc1Cl	-2.7	-6.0	-1.7	21.4*	-0.3
Cc1ccc(NC(=O)c2cc3c(s2)CCCC3)cc1S(=O)(=O)Nc1ccccc1Cl	nt	nt	nt	-6.9	-8.1
CCCCN(C(=O)c1cccc(-n2cccc2)c1)c1c(N)n(CCCC)c(=O)[nH]c1=O	0.7	-23.1	-7.5	-9.4	5.9
SMILES	MLL AF4-AF9 inh	RAD52 inh	S100A4 inh HTS	dFosB act	RAD54 branch
Oc1c(CNc2ccccc2)cc(COCc2ccccc2)c2cccnc12	67.7*	-41.1	1.7	-12.9	-3.5
COc1ccc(CNCCC(c2ccccc2)c2ccc3c(c2)OCO3)cc1 (stereo unspecified)	25.1*	33.0	1.0	6.6	16.7
C[C@@H]1CN([C@@H](C)CO)C(=O)c2cc(-c3cccnc3)cnc2O[C@@H]1CN(C)C(=O)c1cccc(F)c1	-7.9	10.3	-4.2	nt	-1.4
Nn1c(SCC(=O)Nc2ccc3c(c2)OCO3)nnc1-c1ccccc1	nt	nt	nt	0.3	11.9
Cc1ccc(NC(=O)CSc2nnc(NC(=O)C3CC3)s2)cc1C	-4.2	-5.2	-1.9	8.4	-1.5
COc1ccc(-c2csc(=NCCO)n2-c2ccccc2)cc1	33.4*	-16.8	-3.6	-5.7	-0.5
CN(C1=C(N2CCOCC2)C(=O)c2ccccc2C1=O)c1ccccc1	nt	nt	nt	-7.7	2.3
C[C@H]1CCCCO[C@H](CN(C)S(=O)(=O)c2cccs2)[C@@H](C)CN([C@@H](C)CO)C(=O)c2cc(NS(=O)(=O)c3cn(C)cn3)ccc2O1	1.4	59.1*	-9.7	nt	-1.9
Cc1ccc(NC(=O)Nc2ccc3c(c2)C(=O)N(C)[C@@H]2CC[C@H](CC(=O)NCC(F)(F)F)O[C@@H]2CO3)cc1	3.7	19.8	-7.6	nt	4.3
C[C@@H]1CCCCO[C@H](CN(C)C(=O)C2CCCCC2)[C@H](C)CN([C@@H](C)CO)C(=O)c2cc(NC(=O)Nc3ccc(C(F)(F)F)cc3)ccc2O1	1.4	-15.9	2.7	nt	-0.8
Cc1cccc(C2c3[nH]c4ccccc4c3CCN2Cc2cccn2-c2ncccn2)c1 (stereo unspecified)	31.0*	11.4	-5.5	-2.7	nt
Cc1ccc(-c2ccccc2[C@H]2[C@@H](CO)N(S(C)(=O)=O)[C@H]2C#N)cc1	-0.8	101.3*	-4.7	nt	nt
Cc1ccccc1-c1ccc(C2[C@@H]3CN(C(=O)Nc4cccc(F)c4)C[C@H]2N3)cc1 (stereo partly specified)	4.1	72.2*!	-1.1	nt	nt
CCNC(=O)[C@H]1N[C@H]2c3ccc(-c4cccc(C(=O)N(C)C)c4)c(=O)n3C[C@H]2[C@@H]1CO	-0.6	-13.6	83.1*	nt	-0.5
COc1ccc(S(=O)(=O)N(C)C[C@@H]2OCCCC[C@@H](C)Oc3ccc(NC(=O)Nc4ccc(C(F)(F)F)cc4)cc3C(=O)N([C@H](C)CO)C[C@@H]2C)cc1	-11.2	10.8	99.0*	nt	-0.9
